Experimental data: PubChem BioAssay
Results filed as inconclusive are left out.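 Rule for the calls, unless noted: active = cell viability at or below a set limit in both duplicate runs, the limit being the all-compound median minus 4 SD (cut at about 23% in these data, passing the limit was not always enough); inconclusive = no clear call, values can overlap the other calls; inactive = the rest.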

Columns and labels:
[1] = S. cerevisiae growth inhibition in permissive medium (OD615), pilot counter-assay for S. cerevisiae lifespan shortening project, permissive growth control (AID 705;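 active = growth inhibition above 25% in both replicates, a cutoff set 3 SD above the mean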); conditions: OD615, 24 h, at 10 µM, hits give high values
How it was run: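 System: S. cerevisiae with engineered DeaD lifespan system / Measured by: absorbance (optical density) at 615 nm / Read-out: reduction in yeast growth (OD615) / Times: 4 h cell pre-growth, 24 h exposure at 30 °C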

[2] = S. cerevisiae growth inhibition in restrictive medium, OD615, pilot screen, restrictive growth control, yeast lifespan reduction project (AID 706;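 active = growth inhibition above a set limit, 3 SD over mean compound inhibition, in both replicates, cut at about 43% in these data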;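 note: modified DeaD lifespan yeast strain shifted to restrictive glucose medium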); conditions: OD615, 48 h, at 10 µM, hits give high values
How it was run: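 System: Engineered S. cerevisiae DeaD strain | Buffer or medium: Glucose-based CSMM-D restrictive medium | Schedule: 4 h pre-incubation, 48 h exposure at 30 °C | Technique: Optical density at 615 nm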

[3] = doxorubicin toxicity protection in MRP-1 cells – H69AR cells, CellTiter-Glo, duplicate, MRP-1 activator project, pilot screen (AID 807;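 active = viability increase at or above a cutoff of the median across tested compounds plus 3 SD, cut at about 8.5% in these data, passing the limit was not always enough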;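 note: compound pretreatment 18-22 h then 72 h combined with doxorubicin; 0% = doxorubicin alone and 100% = vehicle without doxorubicin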); conditions: H69AR viability with doxorubicin, CellTiter-Glo luminescence; at 10 µM; hits give high values
[4] = viability of HCT116 without oncogenic beta-catenin – human colon tumor cells, pilot screen (AID 823); conditions: HCT116 beta-catenin knockout viability, CellTiter-Glo, 60 h; at 10 µM; hits give low values;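 note: 0% = wells killed by 20 µM Hyamine and 100% = untreated DMSO cell wells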
[5] = RAM pathway blockade in budding yeast – dse1pr::URA3 reporter, 5-FOA selection, pilot screen (AID 869;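 active = inhibition over a set limit, the all-compound mean plus 3 SD, in both replicate runs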;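 note: 0% = DMSO wells with no growth and 100% = 10 µM 1-NA-PP1 with full growth; RAM network block rescues cells from 5-FOA so hits raise OD615 growth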); conditions: S. cerevisiae dse1pr::URA3 5-FOA growth, OD615, 2 d; at 10 µM; hits give high values; strain carries analog-sensitive mutant Cbk1 kinase
[6] = RAM signaling pathway blockade in yeast – S. cerevisiae, Pdr1DBD-CYC8 efflux-inhibited sensitized strain, primary screen (AID 1298;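 active = RAM network inhibition above 8.4% in each of two replicates, 3 SD over the compound average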;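 note: 0% = DMSO untreated cells without growth and 100% = 10 µM 1-NA-PP1 full growth; higher means more yeast growth rescued from 5-FOA killing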); conditions: S. cerevisiae cbk1-as DSE1-URA3 strain, 5-FOA growth OD615, 2 d; at 50 µM; hits give high values

COCC(=O)NCc1nc2ccccc2[nH]1
inactive: growth inhibition [1] -12.6% | growth inhibition [2] -0.605% | viability increase [3] -1.85% | viability [4] 105% | inhibition [5] 1.76% | RAM network inhibition [6] 2.13%

O=C(Cn1c(=O)sc2ccccc21)Nc1ccc2c(c1)OCCO2
inactive: growth inhibition [1] -22.9% | growth inhibition [2] -7.4% | viability increase [3] -4.54% | viability [4] 93.9% | inhibition [5] 1.6% | RAM network inhibition [6] 6.6%

COc1ccc(NC(=O)c2cncc(Br)c2)c(S(=O)(=O)N2CCOCC2)c1
inactive: growth inhibition [1] -1.69% | growth inhibition [2] 7.98% | viability increase [3] -5.06% | viability [4] 98.3% | inhibition [5] 2.21% | RAM network inhibition [6] 4.58%

CSC(=NCCCN1CCOCC1)NS(=O)(=O)c1cccs1
inactive: growth inhibition [1] -13.8% | growth inhibition [2] -11.4% | viability increase [3] -1.56% | viability [4] 95.6% | inhibition [5] 1.51% | RAM network inhibition [6] 1.45%

N#Cc1c2n(cnc1=O)CCCCC2
inactive: growth inhibition [1] -15.7% | growth inhibition [2] 3.32% | viability increase [3] -1.5% | viability [4] 100% | inhibition [5] 0.835% | RAM network inhibition [6] 3.53%

O=C(CN(CC(=O)N1CCOCC1)S(=O)(=O)c1ccc(Br)s1)N1CCOCC1
inactive: growth inhibition [1] 5.73% | growth inhibition [2] -2.16% | viability increase [3] -3.71% | viability [4] 98% | inhibition [5] -0.32% | RAM network inhibition [6] 0.11%

C[C@@H](NC(=O)c1coc(=O)c(Br)c1)c1ccccc1
inactive: growth inhibition [1] -24.5% | growth inhibition [2] 3.37% | viability increase [3] -8.28% | viability [4] 63.7% | inhibition [5] 3.79% | RAM network inhibition [6] 7.48%

O=C(COCCOCC(=O)N(c1ccccn1)C1CCCCC1)N(c1ccccn1)C1CCCCC1
inactive: growth inhibition [1] -12.8% | growth inhibition [2] -7.35% | viability increase [3] -2.48% | viability [4] 92.3% | inhibition [5] 1.31% | RAM network inhibition [6] 8.62%

c1coc(CNc2nc3sc4c(c3c3ncnn23)CCCC4)c1
inactive: growth inhibition [1] -19.5% | growth inhibition [2] 0.565% | viability increase [3] -2.99% | viability [4] 99.4% | inhibition [5] 2.65% | RAM network inhibition [6] 3.48%

O=C(Nc1nnc(-c2ccc3c(c2)CCCC3)o1)c1ccccc1Cl
inactive: growth inhibition [1] -7.88% | growth inhibition [2] 18.4% | viability increase [3] -4.31% | viability [4] 34.6% | inhibition [5] 2.51% | RAM network inhibition [6] 4.48%

CCN(Cc1ccncc1)C(=O)c1cccc(S(=O)(=O)N2CCOCC2)c1
inactive: growth inhibition [1] -4.12% | growth inhibition [2] 6.31% | viability increase [3] -2.89% | viability [4] 99.1% | inhibition [5] 1.07% | RAM network inhibition [6] 9.82%

CCOc1ccccc1NC(=O)CSc1nnc(-c2cnccn2)n1C
inactive: growth inhibition [1] -24.8% | growth inhibition [2] -1.53% | viability increase [3] -3.17% | viability [4] 91.8% | inhibition [5] 3.12% | RAM network inhibition [6] 5.04%

Cc1c(C(=O)Nc2ccncc2)sc2nc(-c3ccc(F)cc3)cn12
inactive: growth inhibition [1] -5.44% | growth inhibition [2] 11.7% | viability increase [3] -6.8% | viability [4] 42.3% | inhibition [5] 1.96% | RAM network inhibition [6] 8.43%

Cc1nc2nc(SCC(=O)N3CCOCC3)nn2c(C)c1Cc1c(F)cccc1Cl
inactive: growth inhibition [1] -2.75% | growth inhibition [2] 34% | viability increase [3] -6.91% | viability [4] 88.4% | inhibition [5] 0.35% | RAM network inhibition [6] 3.17%

Cc1nn(CC(=O)Nc2cccnc2N2CCOCC2)c(=O)c2ccccc12
inactive: growth inhibition [1] -23.7% | growth inhibition [2] 1.05% | viability increase [3] -2.18% | viability [4] 95% | inhibition [5] 1.22% | RAM network inhibition [6] 1.71%

CCOC(=O)/C=c1\sc2n(c1=O)CCN=2
inactive: growth inhibition [1] -0.765% | growth inhibition [2] -2% | viability increase [3] -3.32% | viability [4] 91.9% | inhibition [5] 1.44% | RAM network inhibition [6] 2.73%

O=C(NCC1COc2ccccc2O1)c1ccc(NC(=O)C2CCCO2)cc1 (stereo not given)
inactive: growth inhibition [1] -15.3% | growth inhibition [2] 3.32% | viability increase [3] 0.86% | viability [4] 99.7% | inhibition [5] 4.43% | RAM network inhibition [6] 8.99%

CC(=O)c1ccc(NC(=O)CSc2nnc(NC(=O)CN3CCOCC3)s2)cc1
inactive: growth inhibition [1] 8.22% | growth inhibition [2] 7.59% | viability increase [3] -1.64% | viability [4] 102% | inhibition [5] 2.19% | RAM network inhibition [6] 0.62%

CC1(C)SCC(C(=O)O)N1C=O (stereo not given)
inactive: growth inhibition [1] -16% | growth inhibition [2] -6.9% | viability increase [3] -0.04% | viability [4] 105% | inhibition [5] 1.66% | RAM network inhibition [6] 2.9%

COc1cc(C2/C(=C(\O)c3cc(C)ccc3C)C(=O)C(=O)N2CCN(C)C)ccc1O (stereo not given)
inactive: growth inhibition [1] -21.2% | growth inhibition [2] -6.28% | viability increase [3] -1.94% | viability [4] 100% | inhibition [5] 1.94% | RAM network inhibition [6] 10.3%
